# Published values of several laboratories.
# Lines come from different studies, so protocols differ.
# Cell line: MV4-11
# Read-out: cell growth or viability
Structure (SMILES),technique,time,quantity,value
c1cc(N2CCCC2)ccc1-c1cc2ncc(OCC3CCNCC3)nc2cc1-c1ccc(N2CCCC2)cc1,XTT,7 days,EC50,1900 nM
Cc1n[nH]c2ccc3nc(-c4ccc(C(=O)NCCN(C)C)nc4)c4c(c3c12)CCCCC4,resazurin,72 h,GI50,181 nM
O=C(NO)c1ccc(Cn2cnc3c(Nc4cccc([N+](=O)[O-])c4)ncnc32)cc1,MTT,72 h,IC50,280 nM
c1cc(N2CCC(N3CCOCC3)CC2)ccc1Nc1ccc2ncc(OCC3CCNCC3)nc2c1,XTT,7 days,EC50,≥ 28000 nM
Nc1ccccc1NC(=O)c1ccc(Cn2cnc3c(Nc4ccc(Cl)cc4)ncnc32)cc1,MTT,72 h,IC50,590 nM
CN(C)CCN(C)C(=O)c1ccc(-c2nc3ccc4[nH]ncc4c3c3c2CC(C)(C)CC3)cc1,resazurin,72 h,GI50,1900 nM
O=C(NO)c1ccc(Cn2cnc3c(Nc4ccc(Cl)cc4)ncnc32)cc1,MTT,72 h,IC50,60 nM
c1ccc(COc2ccc(Nc3ccc4ncc(OCC5CCNCC5)nc4c3)cc2)cc1,XTT,7 days,EC50,840 nM
O=C(NCC1CC1)c1ccc(-c2nc3ccc4[nH]ncc4c3c3c2CCCC3)cc1,resazurin,72 h,GI50,> 10000 nM
COc1ccc(Nc2ncnc3c2ncn3Cc2ccc(C(=O)NO)cc2)cc1,MTT,72 h,IC50,580 nM
Cc1cc2c(C(=O)O)cccc2n1-c1nc2c(c(NCc3ccccc3)n1)CCCN2,,72 h,IC50,800 nM
Cc1n[nH]c2ccc3nc(-c4ccc(C(=O)NCCN(C)C)cc4)c4c(c3c12)CCC(C)(C)C4,resazurin,72 h,GI50,223 nM
Cc1cc2c(C(N)=O)cccc2n1-c1nc2c(c(NCc3ccccc3)n1)CCCN2,,72 h,IC50,300 nM
c1ccc(Oc2ccc(Nc3ccc4ncc(OCC5CCNCC5)nc4c3)cc2)cc1,XTT,7 days,EC50,880 nM
CN(C)CCNC(=O)c1ccc(-c2nc3ccc4[nH]ncc4c3c3c2COCC3)cc1,resazurin,72 h,GI50,291 nM
